# Key:
# [1] = target: T1, Sodium-dependent dopamine transporter (Rattus norvegicus, UniProt P23977); test: Inhibition of [125I]RTI-55 binding to dopamine transport sites in rat striatal membranes.; type: cell membranes, Membrane
# [2] = target: Sodium-dependent serotonin transporter (Rattus norvegicus, UniProt P31652); test: Inhibition of [3H]paroxetine binding to serotonin transport sites in rat frontal cortex membranes.; type: cell membranes, Membrane
# How it was run: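 Frontal cortex from male Sprague-Dawley rats, homogenized in 50 mM Tris-HCl/120 mM NaCl/5 mM KCl pH 7.4 and washed twice at 48000g. […] Filtered on GF/B presoaked in 0.05% polyethyleneimine. Nonspecific binding with 10 μM fluoxetine.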
# [3] = target: T1, Sodium-dependent dopamine transporter; test: The potency of the [125I]RTI-55 for Dopamine transporter site
# Sequence of Sodium-dependent serotonin transporter (P31652 whole entry): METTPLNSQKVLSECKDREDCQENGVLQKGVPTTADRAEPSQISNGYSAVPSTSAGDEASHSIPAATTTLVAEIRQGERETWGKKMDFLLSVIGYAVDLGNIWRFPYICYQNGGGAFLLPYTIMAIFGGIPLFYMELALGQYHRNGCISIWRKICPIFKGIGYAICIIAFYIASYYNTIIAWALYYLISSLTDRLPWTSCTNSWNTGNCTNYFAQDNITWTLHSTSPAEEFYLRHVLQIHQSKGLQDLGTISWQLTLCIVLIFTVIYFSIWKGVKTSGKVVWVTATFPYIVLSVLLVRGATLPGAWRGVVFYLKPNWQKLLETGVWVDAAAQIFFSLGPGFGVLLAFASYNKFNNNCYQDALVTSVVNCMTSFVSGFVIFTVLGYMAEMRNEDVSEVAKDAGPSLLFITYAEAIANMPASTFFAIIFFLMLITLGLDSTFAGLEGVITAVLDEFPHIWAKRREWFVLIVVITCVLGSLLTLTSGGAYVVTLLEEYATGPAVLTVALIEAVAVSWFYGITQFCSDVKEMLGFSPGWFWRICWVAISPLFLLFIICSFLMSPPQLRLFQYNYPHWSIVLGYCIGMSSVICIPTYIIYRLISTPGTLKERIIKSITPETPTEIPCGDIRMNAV
# T1 sequence (P23977 whole entry): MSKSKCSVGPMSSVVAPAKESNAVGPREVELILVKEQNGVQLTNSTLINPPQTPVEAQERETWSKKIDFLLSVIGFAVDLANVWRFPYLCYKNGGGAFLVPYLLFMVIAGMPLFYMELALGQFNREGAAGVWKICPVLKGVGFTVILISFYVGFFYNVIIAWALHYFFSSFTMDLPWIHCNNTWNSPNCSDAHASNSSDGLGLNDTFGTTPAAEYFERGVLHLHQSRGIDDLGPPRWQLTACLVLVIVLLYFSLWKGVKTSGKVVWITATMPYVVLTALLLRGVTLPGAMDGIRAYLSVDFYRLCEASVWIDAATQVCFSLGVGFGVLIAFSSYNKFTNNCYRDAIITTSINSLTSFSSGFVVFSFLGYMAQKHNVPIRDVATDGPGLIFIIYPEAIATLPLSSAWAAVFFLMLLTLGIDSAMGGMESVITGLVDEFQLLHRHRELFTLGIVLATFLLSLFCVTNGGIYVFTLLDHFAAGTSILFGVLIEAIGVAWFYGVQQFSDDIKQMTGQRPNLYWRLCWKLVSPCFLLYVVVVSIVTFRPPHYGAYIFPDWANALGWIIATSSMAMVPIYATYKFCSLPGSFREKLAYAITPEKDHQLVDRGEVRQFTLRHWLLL
SMILES,IC50 [1] [nM],Ki [2] [nM],Kd [3] [nM]
CCC(=O)C1C(c2ccc(C(C)(C)C)cc2)CC2CCC1N2C (stereo unspecified),2120,1770,–
CCC(=O)C1C(c2ccc(-c3ccccc3)cc2)CC2CCC1N2C (stereo unspecified),2.29,4.31,–
CC(=O)C1C(c2ccc(F)cc2)CC2CCC1N2C (stereo unspecified),70.8,857,–
CC(=O)C1C(c2ccc3ccccc3c2)CC2CCC1N2C (stereo unspecified),0.28,1.06,–
CC(=O)C1C(c2ccc(C)cc2)CC2CCC1N2C (stereo unspecified),9.8,122,–
CCC(=O)C1C(c2ccc(F)cc2)CC2CCC1N2C (stereo unspecified),15.3,630,–
CC(=O)C1C(c2cccc3ccccc23)CC2CCC1N2C (stereo unspecified),–,25.6,–
CCOC(=O)C1C(c2ccc(I)cc2)CC2CCC1N2C (stereo unspecified),–,–,1
CCC(=O)C1C(c2ccccc2)CC2CCC1N2C (stereo unspecified),–,1010,–
CCc1ccc(C2CC3CCC(C2C(C)=O)N3C)cc1 (stereo unspecified),152,78.2,–
CCC(=O)C1C(c2ccccc2C)CC2CCC1N2C (stereo unspecified),1290,> 10000,–
CCC(=O)C1C(c2ccc(C(C)C)cc2)CC2CCC1N2C (stereo unspecified),436,35.8,–
CCC(=O)C1C(c2cccc3ccccc23)CC2CCC1N2C (stereo unspecified),5.34,20.9,–
CCC(=O)C1C(C2CCCCC2)CC2CCC1N2C (stereo unspecified),4610,> 10000,–
CCC(=O)C1C(CC)CC2CCC1N2C (stereo unspecified),> 50000,> 10000,–
CC(=O)C1C(c2ccccc2)CC2CCC1N2C (stereo unspecified),114,1360,–
"CCC(=O)C1C(c2ccc(C)cc2)CC2CCC1N2C (single isomer, unassigned; (+))",4.21,74,–
"CCC(=O)C1C(c2ccc(C)cc2)CC2CCC1N2C (single isomer, unassigned; (-))",1340,> 10000,–
"CCC(=O)C1C(c2ccc3ccccc3c2)CC2CCC1N2C (single isomer, unassigned; (-))",113,484,–
CCC(=O)C1C(c2ccc(C)cc2)CC2CCC1N2C (stereo in doubt; 12a),8.2,131,–
CCC(=O)C1C(c2ccc3ccccc3c2)CC2CCC1N2C (stereo in doubt; 21a),0.115,0.394,–
CCC(=O)C1C(c2ccc3ccccc3c2)CC2CCC1N2C (stereo in doubt; (+)-21a),0.043,0.121,–

# From ChEMBL document CHEMBL1127821 (J Med Chem, 1994)
